Avidin fluor: compound fluoresces at 488/530 nm on avidin beads; compound fluorescence 488/530 nm, flow cytometry; active compounds read high; hit rate 0.38% among 220,000; fluorescence (KMESF) at 10 µM; in the data active = fluorescence above about 47
GSH fluor: compound fluoresces at 488/530 nm on GSH beads | GSH beads flow cytometry, compound fluorescence 488/530 nm; active compounds read high | fluorescence (KMESF) at 10 µM | hit rate 0.25% among 190,000; in the data active = fluorescence above about 89;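 also: glutathione beads carrying GST-tagged Bcl family fusion proteins plus one bare bead set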
PMI act hi M6P: activators of human phosphomannose isomerase at near-saturating mannose 6-phosphate | P34949 | coupled PMI enzyme assay, resazurin fluorescence, 20 min; active compounds read high; 1 = untreated enzyme, 0 = substrate-free blank | activation factor at 20 µM | hit rate 0.34% among 190,000 | AID 1216;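 active = activation factor of 2 or more at 20 µM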
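Material: human phosphomannose isomerase with PGI, G6PDH, diaphorase coupling enzymes; amount: PMI at 15 ng/mL final; also added: Mannose-6-phosphate 1.0 mM (near-saturating) plus 0.22 mM NADP+; incubation: enzyme reaction with compound 20 min at room temperature; signal: resorufin fluorescence (Ex 544/Em 590 nm) from resazurin via diaphorase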
PMI act: phosphomannose isomerase (human) activation; activation factor at 20 µM; purified human PMI, coupled resazurin fluorescence, 20 min; active compounds read high; 1 = vehicle control, 0 substrate-free wells; hit rate 0.005% among 190,000; P34949;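 active = activation factor of 2 or more at 20 µM, relative to plate controls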
Diaphorase act: counter-screen for diaphorase-based assays: diaphorase activators and chemical reducers; Diaphorase/resazurin coupled assay, resorufin fluorescence, 16 min; active compounds read high; 1 = vehicle wells, 0 = NADH-free wells; hit rate 0.005% among 190,000; activation factor at 20 µM; AID 1229;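 active = diaphorase activity raised at least twofold by the compound at 20 µM; inactive = activation factor below 2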
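System – purified diaphorase enzyme from Clostridium kluyveri · Input – enzyme 0.07 U/mL final · Also added – final NADH 0.114 mM, resazurin 0.1 mM · Measured by – fluorescence of resorufin, 544 nm excitation, 590 nm emission · Timing – 16 min enzyme reaction, ambient temperature · Measure – resorufin increase flagging diaphorase activators or reducers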
NCF1 inh: inhibitors of human p47phox binding; P14598; p47phox/p22phox peptide binding, fluorescence polarization, 2 h; inhibition, % at 24.7 µM; hit rate 0.53% among 220,000; AID 1274;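 active = inhibition above about 30%, limit read from the data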
Target sequence (P14598 whole entry, looked up): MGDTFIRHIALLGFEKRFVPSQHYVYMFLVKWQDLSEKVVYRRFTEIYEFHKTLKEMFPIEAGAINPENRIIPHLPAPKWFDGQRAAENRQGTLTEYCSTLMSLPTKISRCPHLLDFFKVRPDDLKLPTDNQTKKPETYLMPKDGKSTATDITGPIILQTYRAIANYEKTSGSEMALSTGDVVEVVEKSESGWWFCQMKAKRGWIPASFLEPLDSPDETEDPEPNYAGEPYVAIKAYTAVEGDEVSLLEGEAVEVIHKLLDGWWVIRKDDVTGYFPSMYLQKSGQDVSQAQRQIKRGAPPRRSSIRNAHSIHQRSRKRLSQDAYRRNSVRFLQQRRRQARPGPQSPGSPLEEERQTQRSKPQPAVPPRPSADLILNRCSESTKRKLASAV
Each line names hits and unclear results; the compound was inactive in the other large screens. In the library only some 1.4% were active in any assay of this set; here they are far more common.

Cc1cc(C)n(-c2nc(NCCO)c3c4c(sc3n2)CCCC4)n1	none
CCCc1cc(=O)oc2c(C)c(OCC(=O)c3ccc(N4CCCC4)cc3)ccc12	NCF1 inh 34.1
CCCn1nc2cc(C(=O)NCCc3ccc(C)cc3)ccc2c1OCC	Avidin fluor 63
O=C(Nc1ccccn1)NC1CCS(=O)(=O)C1 (centres undefined)	none
Fc1ccc(C[n+]2csc3ccccc32)cc1	none
CNC(=O)CSc1nnc(-c2cccnc2)n1CCc1ccccc1	none
CC(C)c1ccc(S(=O)(=O)c2ccc(NN)cc2)cc1	PMI act hi M6P 2.2
CN(C)S(=O)(=O)c1cccc(NC(=O)COC(=O)CCOc2ccccc2)c1	Avidin fluor 88
Cc1ccc2nc(-c3ccsc3)c(NC3CCCC3)n2c1	none
COc1cccc(NC(=S)NN=C2CCC(C(C)(C)C)CC2)c1 (centres undefined)	PMI act hi M6P 2.1
CCOC(=O)C(NC(C)=O)(Nc1ccc(F)cc1)C(F)(F)F (centres undefined)	Avidin fluor 260
Cc1onc(-c2c(Cl)cccc2Cl)c1NC(=O)N(C)N	Avidin fluor 49 (no result: GSH fluor, PMI act hi M6P, PMI act, Diaphorase act)
O=C(CSc1cccc[n+]1[O-])Nc1cc2c(cc1Cl)C(=O)c1ccccc1C2=O	NCF1 inh 33
O=C(Nc1nc(-c2ccccc2)c(C(=O)c2ccccc2)s1)c1ccc(S(=O)(=O)N2CCCC2)cc1	Avidin fluor 172
O=C(COc1ccccc1)Nc1nnc(-c2ccc3c(c2)CCCC3)o1	NCF1 inh 167.9
CC(C)NC(=O)CCCn1cc([N+](=O)[O-])cn1	none
O=c1c2ccccc2c(/C=N/c2n[nH]c(CCCO)n2)c(O)n1-c1ccccc1Cl	none
Cc1ccc(C)c(C(=O)COc2ccc(C)nc2[N+](=O)[O-])c1	GSH fluor 256
COc1ccc(-c2ccc(C(c3c(C)[nH][nH]c3=O)c3c(C)[nH][nH]c3=O)o2)c([N+](=O)[O-])c1	NCF1 inh 42.5
CN(C)c1nc(SCC#N)nc(N(C)C)n1	Avidin fluor 59
O=C(Cc1ccc(Br)cc1)N(Cc1ccccc1)c1ccccn1	Avidin fluor 59
O=C(Oc1ccccc1)c1cccc2cccnc12	NCF1 inh 99.2
CC(=O)N1CCc2[nH]c3ccccc3c2C1	none
CC1CCC2(CC1)NC(=S)N(c1ccccc1)N2 (centres undefined)	Avidin fluor 125, PMI act hi M6P 2.2
COc1ccc(-c2nc(-c3ccccc3)c(-c3cc([N+](=O)[O-])ccc3C)[nH]2)cc1O	none
COCCN(C(=O)Nc1ccc(OC)cc1OC)C1CCN(C(C)C)CC1	Avidin fluor 51
COc1cccc2c(=S)c(CCC(C)=O)c(C)[nH]c12	PMI act hi M6P 2.1
NS(=O)(=O)c1ccc(CCNC(=O)CSc2nc3ccsc3c(=O)n2CCCCCC(=O)O)cc1	none
O=C(CSc1cccc[n+]1[O-])Nc1cc([N+](=O)[O-])ccc1Cl	none
O=C(ONc1ccc(N=NC(=O)c2ccccc2O)cc1)c1ccccc1	NCF1 inh 31
Nc1nc2n(n1)C(c1ccco1)CC(c1ccccc1)N2 (centres undefined)	NCF1 inh 46
O=C(c1ccc2c(c1)C(=O)N(CCCO)C2=O)c1ccc2c(c1)C(=O)N(CCCO)C2=O	none
Cc1cccc(C)c1-n1nnnc1-c1cnccc1C(F)(F)F	none (no result: GSH fluor, PMI act hi M6P, PMI act, Diaphorase act)
CCc1[nH]c(=O)c(C#N)c2c1COC(C)(C)C2	none
O=C1NCC(NC(=O)C(F)(F)F)c2cc3c(cc21)OCO3 (centres undefined)	none
Cc1ccc2nc(NC(=O)c3cccc(-c4cc5ccccc5oc4=O)c3)sc2c1	none
O=c1[nH]c2ccccc2nc1-c1ccccc1	none (no result: GSH fluor, PMI act hi M6P, PMI act, Diaphorase act)
O=C1c2ccc3c4c(ccc(c24)C(=O)N1CCCCO)C(=O)N(CCCCO)C3=O	NCF1 inh 61.8
C#CCOCCOCCOCCNc1nc(N2CCN(C(=O)[C@H](CCCCN)n3cc([C@@H](N)CO)nn3)CC2)nc(N2CCN(C(=O)[C@H](Cc3cc4ccccc4[nH]3)n3cc([C@@H](N)CO)nn3)CC2)n1	NCF1 inh 38.9 (no result: GSH fluor, PMI act hi M6P, PMI act, Diaphorase act)
